Test results published in ChEMBL document CHEMBL3351508, “Second-generation antibacterial benzimidazole ureas: discovery of a preclinical candidate with reduced metabolic liability” (J Med Chem, 2014).
≈ marks a conversion by molar mass, not a printed value.

Key:
[1] = tested on: Enterococcus faecalis; assay: Antibacterial activity against Enterococcus faecalis ATCC 29212 by CLSI method; type: functional
Method in brief: (§1)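 Broth microdilution MIC in liquid medium following CLSI methods, with ATCC strains. Each run was accepted only if comparator antibiotics fell within their recommended quality-control ranges for the appropriate ATCC strain.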

[2] = tested on: Enterococcus faecium; assay: Antibacterial activity against Enterococcus faecium ATCC 49624 by CLSI method; type: functional; method in brief: as §1
[3] = tested on: Staphylococcus aureus; assay: Antibacterial activity against Staphylococcus aureus ATCC 29213 by CLSI method; type: functional; method in brief: as §1
[4] = tested on: Staphylococcus aureus; assay: Antibacterial activity against Staphylococcus aureus ATCC 29213 by CLSI method in presence of human 50% serum; type: functional; method in brief: as §1
[5] = tested on: Streptococcus pneumoniae; assay: Antibacterial activity against Streptococcus pneumoniae ATCC 10015 by CLSI method; type: functional; method in brief: as §1
[6] = tested on: Rattus norvegicus; assay: Dose normalized AUC in rat at 30 mg/kg, po; type: ADME, organism-based; parameters: dose 30 mg/kg, route oral; details: in vivo
[7] = tested on: Haemophilus influenzae; assay: Antibacterial activity against Haemophilus influenzae ATCC 49247 by CLSI method; type: functional; method in brief: as §1
[8] = molecular target: DNA gyrase (Escherichia coli, UniProt P0AES4+P0AES6); assay: Inhibition of […] Escherichia coli DNA gyrase A2B2 using pBR322 plasmid DNA as substrate by coupled enzyme reaction assay; type: protein-complex assay
[9] = Inhibition of Staphylococcus aureus DNA topoisomerase-4 C2E2 using pBR322 plasmid DNA as substrate by coupled enzyme reaction assay
[10] = tested on: Liver microsome; assay: Drug metabolism in rat liver microsomes assessed as compound formation treated with 30 uM 1-Ethyl-3-(5-(5-fluoropyridin-3-yl)-7-(pyrimidin-2-yl)-1H-benzo-[d]imidazol-2-yl)urea for 1 hr; type: ADME
[11] = Drug metabolism in monkey liver microsomes assessed as compound formation treated with 30 uM 1-Ethyl-3-(5-(5-fluoropyridin-3-yl)-7-(pyrimidin-2-yl)-1H-benzo-[d]imidazol-2-yl)urea for 1 hr; type: ADME, Macaca mulatta; details: rhesus monkey
[12] = tested on: Liver microsome; assay: Drug metabolism in human liver microsomes assessed as compound formation treated with 30 uM 1-Ethyl-3-(5-(5-fluoropyridin-3-yl)-7-(pyrimidin-2-yl)-1H-benzo-[d]imidazol-2-yl)urea for 1 hr; type: ADME
[13] = Drug metabolism in human liver S9 fractions assessed as compound formation treated with 30 uM 1-Ethyl-3-(5-(5-fluoropyridin-3-yl)-7-(pyrimidin-2-yl)-1H-benzo-[d]imidazol-2-yl)urea for 1 hr; type: ADME, subcellular, Liver S9 fraction; details: s9, 1 h

SMILES	MIC [1]	MIC [2]	MIC [3]	MIC [4]	MIC [5]	AUC/dose [6]	Drug metabolism [10]	Drug metabolism [11]	Drug metabolism [12]	Drug metabolism [13]	MIC [7]	Ki [8]	Ki [9]
CCNC(=O)Nc1nc2cc(-c3ccc([C@H](O)CC)nc3)c(F)c(-n3cccn3)c2[nH]1	0.063 µg/mL (≈ 0.149 µM)	0.25 µg/mL (≈ 0.59 µM)	0.25 µg/mL (≈ 0.59 µM)	4 µg/mL	0.063 µg/mL (≈ 0.149 µM)								
CCNC(=O)Nc1nc2cc(-c3ccc(CN4CCOCC4)nc3)c(F)c(-n3cc(C)cn3)c2[nH]1	0.063 µg/mL (≈ 0.132 µM)	0.25 µg/mL (≈ 0.522 µM)	0.063 µg/mL (≈ 0.132 µM)	0.5 µg/mL	0.016 µg/mL (≈ 0.0334 µM)	1.9 microg.hr/mL per mg/kg							
CCNC(=O)Nc1nc2cc(-c3cnc(C(C)(C)O)nc3)c(F)c([C@@H]3CCCO3)c2[nH]1	0.5 µg/mL (≈ 1.17 µM)	2 µg/mL (≈ 4.67 µM)	0.5 µg/mL (≈ 1.17 µM)	4 µg/mL	0.25 µg/mL (≈ 0.583 µM)								
CCNC(=O)Nc1nc2cc(-c3ccn(C)c(=O)c3)cc(C3CCCO3)c2[nH]1 (racemic)	0.25 µg/mL (≈ 0.655 µM)	0.25 µg/mL (≈ 0.655 µM)	0.75 µg/mL (≈ 1.97 µM)	0.75 µg/mL	0.016 µg/mL (≈ 0.0419 µM)								
CCNC(=O)Nc1nc2cc(-c3ccc(C(O)CC)nc3)c(F)c(-n3cccn3)c2[nH]1 (stereo not drawn)	0.125 µg/mL (≈ 0.295 µM)	0.25 µg/mL (≈ 0.59 µM)	0.063 µg/mL (≈ 0.149 µM)	2 µg/mL	0.032 µg/mL (≈ 0.0756 µM)	7.2 microg.hr/mL per mg/kg							
CCNC(=O)Nc1nc2cc(-c3cnc(C(C)(C)O)nc3)c(F)c(C3CCCO3)c2[nH]1 (racemic)	0.125 µg/mL (≈ 0.292 µM)	0.5 µg/mL (≈ 1.17 µM)	0.063 µg/mL (≈ 0.147 µM)	0.5 µg/mL	0.032 µg/mL (≈ 0.0747 µM)								
CCNC(=O)Nc1nc2cc(-c3ccc([C@@H](O)CC)nc3)c(F)c(-n3cccn3)c2[nH]1	0.063 µg/mL (≈ 0.149 µM)	0.5 µg/mL (≈ 1.18 µM)	0.063 µg/mL (≈ 0.149 µM)	1 µg/mL	0.016 µg/mL (≈ 0.0378 µM)	8.4 microg.hr/mL per mg/kg							
CCNC(=O)Nc1nc2c(-n3cccn3)cc(-c3cccnc3)cc2[nH]1	0.063 µg/mL (≈ 0.181 µM)		0.25 µg/mL (≈ 0.72 µM)	4 µg/mL	0.016 µg/mL (≈ 0.0461 µM)	5.7 microg.hr/mL per mg/kg							
CCNC(=O)Nc1nc2cc(-c3ccc(CN4CCOCC4)nc3)c(F)c(-n3cccn3)c2[nH]1	0.125 µg/mL (≈ 0.269 µM)	0.5 µg/mL (≈ 1.08 µM)	0.25 µg/mL (≈ 0.538 µM)	1 µg/mL	0.016 µg/mL (≈ 0.0344 µM)	13.8 microg.hr/mL per mg/kg							
CCNC(=O)Nc1nc2cc(-c3ccc(C(C)(C)O)nc3)cc(C3CCCO3)c2[nH]1 (racemic)	0.25 µg/mL (≈ 0.611 µM)	1 µg/mL (≈ 2.44 µM)	0.5 µg/mL (≈ 1.22 µM)	2 µg/mL	0.063 µg/mL (≈ 0.154 µM)	2.6 microg.hr/mL per mg/kg							
CCNC(=O)Nc1nc2cc(-c3cccnc3)cc(-c3ncccc3F)c2[nH]1	0.016 µg/mL (≈ 0.0425 µM)		0.031 µg/mL (≈ 0.0824 µM)	1 µg/mL	≤ 0.008 µg/mL						1 µg/mL (≈ 2.66 µM)	6 nM	

Now from value to molecule, other results behind:

MIC [1]	MIC [2]	MIC [3]	MIC [4]	MIC [5]	AUC/dose [6]	Drug metabolism [10]	Drug metabolism [11]	Drug metabolism [12]	Drug metabolism [13]	SMILES	MIC [7]	Ki [8]	Ki [9]
> 8 µg/mL	> 8 µg/mL	> 8 µg/mL	> 8 µg/mL	> 8 µg/mL						CNCC(=O)Nc1nc2cc(-c3cncc(F)c3)cc(-c3ncccn3)c2[nH]1			
1 µg/mL (≈ 2.44 µM)	2 µg/mL (≈ 4.87 µM)	1 µg/mL (≈ 2.44 µM)	2 µg/mL	0.5 µg/mL (≈ 1.22 µM)						CCNC(=O)Nc1nc2cc(-c3cnc(C(C)(C)O)nc3)cc([C@@H]3CCCO3)c2[nH]1			
0.063 µg/mL (≈ 0.153 µM)	0.5 µg/mL (≈ 1.22 µM)	0.125 µg/mL (≈ 0.305 µM)	0.25 µg/mL	0.032 µg/mL (≈ 0.078 µM)	4.3 microg.hr/mL per mg/kg					CCNC(=O)Nc1nc2cc(-c3cnc(C(C)(C)O)nc3)cc([C@H]3CCCO3)c2[nH]1			
0.032 µg/mL (≈ 0.0735 µM)		0.031 µg/mL (≈ 0.0712 µM)	0.25 µg/mL	≤ 0.008 µg/mL						CCNC(=O)Nc1nc2cc(-c3cnc(C(C)(C)O)nc3)cc(-c3ncccc3F)c2[nH]1	1 µg/mL (≈ 2.3 µM)	< 4 nM	< 6 nM
0.016 µg/mL (≈ 0.0423 µM)	0.016 µg/mL (≈ 0.0423 µM)	0.016 µg/mL (≈ 0.0423 µM)	> 8 µg/mL	0.008 µg/mL (≈ 0.0211 µM)						CCOC(=O)Nc1nc2cc(-c3cncc(F)c3)cc(-c3ncccn3)c2[nH]1			
						metabolite_detected	metabolite_detected	metabolite_detected	metabolite_detected	O=C(Nc1nc2cc(-c3cncc(F)c3)cc(-c3ncccn3)c2[nH]1)NC1CO1 (stereo not drawn)			
0.25 µg/mL (≈ 0.609 µM)	0.5 µg/mL (≈ 1.22 µM)	0.25 µg/mL (≈ 0.609 µM)	0.5 µg/mL	0.032 µg/mL (≈ 0.078 µM)	5.5 microg.hr/mL per mg/kg					CCNC(=O)Nc1nc2cc(-c3cnc(C(C)(C)O)nc3)cc(C3CCCO3)c2[nH]1 (racemic)			
0.25 µg/mL (≈ 0.711 µM)		1 µg/mL (≈ 2.85 µM)	4 µg/mL	0.125 µg/mL (≈ 0.356 µM)						CCNC(=O)Nc1nc2cc(-c3cccnc3)cc(C3CCCO3)c2[nH]1 (racemic)			
0.125 µg/mL (≈ 0.305 µM)	0.5 µg/mL (≈ 1.22 µM)	0.125 µg/mL (≈ 0.305 µM)	3 µg/mL	0.032 µg/mL (≈ 0.0782 µM)						CCNC(=O)Nc1nc2cc(-c3ccc(C(C)O)nc3)c(F)c(-n3cccn3)c2[nH]1 (stereo not drawn)			
0.016 µg/mL (≈ 0.032 µM)	0.032 µg/mL (≈ 0.0639 µM)	0.016 µg/mL (≈ 0.032 µM)	0.125 µg/mL	0.008 µg/mL (≈ 0.016 µM)	0.2 microg.hr/mL per mg/kg					CCNC(=O)Nc1nc2cc(-c3cc(C)n(Cc4ccccn4)c(=O)c3)c(F)c(-n3cc(C)cn3)c2[nH]1			
		> 8 µg/mL	> 8 µg/mL							NC(=O)Nc1nc2cc(-c3cncc(F)c3)cc(-c3ncccn3)c2[nH]1			
		> 8 µg/mL	> 8 µg/mL							CCCC(=O)Nc1nc2cc(-c3cncc(F)c3)cc(-c3ncccn3)c2[nH]1			
0.032 µg/mL (≈ 0.0846 µM)	0.032 µg/mL (≈ 0.0846 µM)	0.064 µg/mL (≈ 0.169 µM)	8 µg/mL	0.032 µg/mL (≈ 0.0846 µM)						COCC(=O)Nc1nc2cc(-c3cncc(F)c3)cc(-c3ncccn3)c2[nH]1			
0.125 µg/mL (≈ 0.265 µM)	0.25 µg/mL (≈ 0.529 µM)	0.125 µg/mL (≈ 0.265 µM)	0.25 µg/mL	0.008 µg/mL (≈ 0.0169 µM)						CCNC(=O)Nc1nc2cc(-c3cc(C)n(Cc4ccccn4)c(=O)c3)cc(C3CCCO3)c2[nH]1 (racemic)			
0.063 µg/mL (≈ 0.172 µM)		0.25 µg/mL (≈ 0.684 µM)	2 µg/mL	0.032 µg/mL (≈ 0.0876 µM)	10.8 microg.hr/mL per mg/kg					CCNC(=O)Nc1nc2cc(-c3cccnc3)c(F)c(-n3cccn3)c2[nH]1			
0.5 µg/mL (≈ 1.42 µM)	1 µg/mL (≈ 2.84 µM)	1 µg/mL (≈ 2.84 µM)	2 µg/mL	0.125 µg/mL (≈ 0.355 µM)	10.5 microg.hr/mL per mg/kg					CCNC(=O)Nc1nc2cc(-c3cncnc3)cc(C3CCCO3)c2[nH]1 (racemic)			
						metabolite_detected	metabolite_detected	metabolite_detected	metabolite_detected	C=CNC(=O)Nc1nc2cc(-c3cncc(F)c3)cc(-c3ncccn3)c2[nH]1			
